The source made the active and inactive calls. No cut-off for these calls is given here.
How the values were obtained:
[1] = species on record: Danio rerio; experiment: Increase in cardiac cmlc2 expression in 18-somite stage Tg(dusp:EGFP)pt6 zebrafish embryo
[2] = target: T1, Dual specificity protein phosphatase 6 (Homo sapiens) (UniProt Q16828); experiment: Inhibition of Dusp6 in 1-somite stage Tg(dusp:EGFP)pt6 zebrafish assessed as increase in dusp6 FGF target gene expression in tailbud at 10 uM by RT-PCR
T1 sequence (whole entry): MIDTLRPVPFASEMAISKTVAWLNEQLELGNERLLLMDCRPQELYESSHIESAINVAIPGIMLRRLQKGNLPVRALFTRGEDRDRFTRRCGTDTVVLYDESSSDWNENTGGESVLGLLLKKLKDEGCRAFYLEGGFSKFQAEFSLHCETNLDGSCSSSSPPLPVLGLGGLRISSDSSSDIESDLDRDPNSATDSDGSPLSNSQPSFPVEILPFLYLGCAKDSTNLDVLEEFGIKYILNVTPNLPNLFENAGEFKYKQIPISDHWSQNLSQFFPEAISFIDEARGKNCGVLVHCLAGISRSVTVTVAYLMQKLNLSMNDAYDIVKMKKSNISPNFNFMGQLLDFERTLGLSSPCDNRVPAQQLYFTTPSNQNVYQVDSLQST

[3] = target: T1, Dual specificity protein phosphatase 6 (Homo sapiens); experiment: Inhibition of Dusp6 basal phosphatase activity using 3-o-methylfluoro-rescein phosphate substrate at 10:1 enzyme to ERK protein ration; conditions: concentration not given here
[4] = target: T1, Dual specificity protein phosphatase 6 (Homo sapiens); experiment: Inhibition of Myc-tagged human Dusp6 expressed in TPA-induced human HeLa cells assessed as decrease in dephosphorylation of pERK measured at 100 uM by immunostaining; assay type: cell-based
[5] = species on record: Danio rerio; experiment: Inhibition of dusp7 gene expression in Tg(dusp:EGFP)pt6 zebrafish embryos; assay type: functional; conditions: Embryo
[6] = species on record: Danio rerio; experiment: Inhibition of dusp22a gene expression in Tg(dusp:EGFP)pt6 zebrafish embryos; assay type: functional; conditions: Embryo
[7] = target: T1, Dual specificity protein phosphatase 6 (Homo sapiens); experiment: Inhibition of Dusp6 in Tg(dusp:EGFP)pt6 zebrafish assessed as increase in engrailed 2b in prospective mid-hindbrain boundary at 10 uM by RT-PCR
[8] = target: T2, Tyrosine-protein phosphatase non-receptor type 1 (Homo sapiens, UniProt P18031); experiment: Inhibition of PTP1B
T2 sequence (P18031 whole entry): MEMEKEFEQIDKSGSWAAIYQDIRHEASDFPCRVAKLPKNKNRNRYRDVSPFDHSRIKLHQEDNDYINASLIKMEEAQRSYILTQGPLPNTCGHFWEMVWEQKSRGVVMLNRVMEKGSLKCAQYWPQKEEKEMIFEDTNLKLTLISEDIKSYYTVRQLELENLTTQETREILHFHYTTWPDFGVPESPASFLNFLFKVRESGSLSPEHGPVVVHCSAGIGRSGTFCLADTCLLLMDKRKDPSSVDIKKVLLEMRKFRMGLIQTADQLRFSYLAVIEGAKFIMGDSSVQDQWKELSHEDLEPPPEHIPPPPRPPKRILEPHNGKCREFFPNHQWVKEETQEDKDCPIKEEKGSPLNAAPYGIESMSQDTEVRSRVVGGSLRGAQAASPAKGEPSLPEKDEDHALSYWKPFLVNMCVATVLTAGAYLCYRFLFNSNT

[9] = target: T1, Dual specificity protein phosphatase 6 (Homo sapiens); experiment: Inhibition of Dusp6 in 10-somite stage Tg(dusp:EGFP)pt6 zebrafish assessed as increase in dusp6 FGF target gene expression in mid-hindbrain boundary at 10 uM by RT-PCR
[10] = species on record: Danio rerio; experiment: Induction of cardiac tissue expansion in larval stage Tg(dusp:EGFP)pt6 zebrafish embryo after 8 hrs; assay type: functional, tissue-based
[11] = species on record: Danio rerio; experiment: Increase in cardiac hand2 expression in 10-somite stage Tg(dusp:EGFP)pt6 zebrafish embryo; assay type: functional
[12] = target: T1, Dual specificity protein phosphatase 6 (Homo sapiens); experiment: Inhibition of Dusp6 in Tg(dusp:EGFP)pt6 zebrafish assessed as increase in spry4 gene expression at 10 uM by RT-PCR
[13] = species on record: Danio rerio; experiment: Inhibition of dusp5 gene expression in Tg(dusp:EGFP)pt6 zebrafish embryos; assay type: functional; conditions: Embryo
[14] = target: T1, Dual specificity protein phosphatase 6 (Homo sapiens); experiment: Inhibition of Dusp6 in 1-cell stage Tg(dusp:EGFP)pt6 zebrafish embryos injected with XFD mRNA assessed as sef gene expression restoring at 5 uM
Summary of the method: (§1)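 Embryos were injected at the 1-2 cell stage with 500 pg of spry4 or XFD mRNA. They were exposed to 5 μM compound at the 1000-cell stage and fixed at shield stage. sef expression was then assessed by in situ hybridization.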

[15] = species on record: Danio rerio; experiment: Inhibition of dusp1 gene expression in Tg(dusp:EGFP)pt6 zebrafish embryos; assay type: functional; conditions: Embryo
[16] = target: T1, Dual specificity protein phosphatase 6 (Homo sapiens); experiment: Inhibition of Dusp6 in Tg(dusp:EGFP)pt6 zebrafish embryo assessed as reduction in scl gene expression; conditions: concentration not given here
[17] = target: T1, Dual specificity protein phosphatase 6 (Homo sapiens); experiment: Inhibition of Dusp6 in 10-somite stage Tg(dusp:EGFP)pt6 zebrafish assessed as increase in dusp6 FGF target gene expression in rhombomere 4 at 10 uM by RT-PCR
[18] = target: T3, Dual specificity protein phosphatase 5 (Homo sapiens) (UniProt Q16690); experiment: Inhibition of Dusp5
T3 sequence (whole entry): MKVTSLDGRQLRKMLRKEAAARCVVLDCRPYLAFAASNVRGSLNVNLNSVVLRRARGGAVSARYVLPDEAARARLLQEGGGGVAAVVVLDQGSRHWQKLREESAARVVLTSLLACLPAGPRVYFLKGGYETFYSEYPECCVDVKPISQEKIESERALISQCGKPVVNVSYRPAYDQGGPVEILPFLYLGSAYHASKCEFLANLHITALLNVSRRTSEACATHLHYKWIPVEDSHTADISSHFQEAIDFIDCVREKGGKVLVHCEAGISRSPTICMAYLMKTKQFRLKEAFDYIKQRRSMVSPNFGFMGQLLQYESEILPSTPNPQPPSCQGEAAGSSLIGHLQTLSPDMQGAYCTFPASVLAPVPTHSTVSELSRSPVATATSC

[19] = target: T1, Dual specificity protein phosphatase 6 (Homo sapiens); experiment: Inhibition of Dusp6 in 1-cell stage Tg(dusp:EGFP)pt6 zebrafish embryos injected with spry4 mRNA assessed as sef gene expression restoring at 5 uM
Summary of the method: as §1

[20] = species on record: Danio rerio; experiment: Increase in cardiac myl7 expression in 18-somite stage Tg(dusp:EGFP)pt6 zebrafish embryo
[21] = target: Dual specificity protein phosphatase 3 (Homo sapiens, UniProt P51452); experiment: Inhibition of Dusp3/VHR
Chain of Dual specificity protein phosphatase 3 (P51452 whole entry): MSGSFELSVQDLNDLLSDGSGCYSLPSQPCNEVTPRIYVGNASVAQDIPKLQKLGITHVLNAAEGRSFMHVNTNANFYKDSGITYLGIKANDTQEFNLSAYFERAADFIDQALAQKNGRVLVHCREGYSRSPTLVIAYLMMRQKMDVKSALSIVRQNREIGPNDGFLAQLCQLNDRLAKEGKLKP

[22] = target: T1, Dual specificity protein phosphatase 6 (Homo sapiens); experiment: Inhibition of Dusp6 basal phosphatase activity using 3-o-methylfluoro-rescein phosphate substrate in presence of ERK protein; conditions: concentration not given here
Summary of the method: (§2)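 Recombinant Dusp6 activity was followed as dephosphorylation of the small-molecule substrate 3-O-methylfluorescein phosphate, with or without ERK2 present to stimulate catalysis.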

[23] = target: T1, Dual specificity protein phosphatase 6 (Homo sapiens); experiment: Inhibition of Dusp6 in 1-somite stage Tg(dusp:EGFP)pt6 zebrafish assessed as increase in dusp6 FGF target gene expression in rhombomere 4 at 10 uM by RT-PCR
[24] = species on record: Danio rerio; experiment: Inhibition of dusp4 gene expression in Tg(dusp:EGFP)pt6 zebrafish embryos; assay type: functional; conditions: Embryo
[25] = target: T4, Dual specificity protein phosphatase 1 (Homo sapiens, UniProt P28562); experiment: Inhibition of Myc-tagged human Dusp1 expressed in TPA-induced human HeLa cells assessed as decrease in dephosphorylation of pERK measured by immunostaining; assay type: cell-based
T4 sequence (P28562 whole entry): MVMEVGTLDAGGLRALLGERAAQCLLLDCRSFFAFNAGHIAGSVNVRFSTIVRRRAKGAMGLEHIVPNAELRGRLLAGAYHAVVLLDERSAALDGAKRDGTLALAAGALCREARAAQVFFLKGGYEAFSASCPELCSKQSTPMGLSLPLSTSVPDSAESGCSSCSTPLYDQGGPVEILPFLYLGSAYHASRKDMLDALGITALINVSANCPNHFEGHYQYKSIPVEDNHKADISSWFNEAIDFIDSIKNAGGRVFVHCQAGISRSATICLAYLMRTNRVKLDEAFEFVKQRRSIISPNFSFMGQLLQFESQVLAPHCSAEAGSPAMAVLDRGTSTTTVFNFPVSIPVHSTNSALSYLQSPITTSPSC
Summary of the method: (§3)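 HeLa cells (2,000 per collagen-coated well; DMEM, 10% FBS, 37°C, 5% CO2) were transfected with human c-Myc-Dusp1 or c-Myc-Dusp6. After 20 h, quadruplicate wells received ten two-fold concentrations of compound for 15 min, then TPA (500 ng/ml) for 15 min. Cells were fixed and immunostained for pERK and c-Myc, and 1000 Myc-gated cells were imaged. pERK restoration was expressed as Kolmogorov-Smirnov values normalized to vehicle-treated transfected wells. Six independent experiments were run.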

[26] = Increase in transcription factor gata4 gene in Tg(dusp:EGFP)pt6 zebrafish embryo anterior lateral plate mesoderm; assay type: functional, Danio rerio
[27] = target: T5, Dual specificity protein phosphatase 6 (Homo sapiens, UniProt Q16828); experiment: Inhibition of Myc-tagged human Dusp6 expressed in TPA-induced human HeLa cells assessed as decrease in dephosphorylation of pERK measured by immunostaining; assay type: cell-based
T5 sequence (Q16828 whole entry): T1 sequence (whole entry)
Summary of the method: as §3

[28] = Increase in transcription factor nkx2.5 gene in Tg(dusp:EGFP)pt6 zebrafish embryo anterior lateral plate mesoderm; assay type: functional, Danio rerio
[29] = target: T6, M-phase inducer phosphatase 2 (Homo sapiens, UniProt P30305); experiment: Inhibition of Cdc25B
T6 sequence (P30305 whole entry): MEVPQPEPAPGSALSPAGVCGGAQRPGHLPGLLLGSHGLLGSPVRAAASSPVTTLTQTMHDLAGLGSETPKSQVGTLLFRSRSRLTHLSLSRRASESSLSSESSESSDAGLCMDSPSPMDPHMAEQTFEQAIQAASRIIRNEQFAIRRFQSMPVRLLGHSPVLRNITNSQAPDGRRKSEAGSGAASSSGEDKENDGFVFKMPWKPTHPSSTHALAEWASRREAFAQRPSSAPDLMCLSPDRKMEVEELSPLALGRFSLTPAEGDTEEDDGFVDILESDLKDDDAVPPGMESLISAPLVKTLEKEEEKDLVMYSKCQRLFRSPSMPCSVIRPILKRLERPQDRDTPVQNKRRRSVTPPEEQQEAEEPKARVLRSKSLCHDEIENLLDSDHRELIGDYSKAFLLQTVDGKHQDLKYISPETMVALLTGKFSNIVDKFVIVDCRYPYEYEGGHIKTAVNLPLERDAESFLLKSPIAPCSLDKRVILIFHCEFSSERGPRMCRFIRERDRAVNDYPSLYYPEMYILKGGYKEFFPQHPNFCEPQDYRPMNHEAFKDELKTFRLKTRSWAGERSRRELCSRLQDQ

[30] = target: T1, Dual specificity protein phosphatase 6 (Homo sapiens); experiment: Inhibition of […] in Tg(dusp:EGFP);ace mutant zebrafish assessed as increase in FGF-signaling mediated d2EGFP fluorescence in mid-hindbrain boundary at 10 uM after 2 hrs
[31] = target: T1, Dual specificity protein phosphatase 6 (Homo sapiens); experiment: Inhibition of Dusp6 in Tg(dusp:EGFP)pt6 zebrafish assessed as increase in il17rd gene expression at 10 uM by RT-PCR
[32] = target: T1, Dual specificity protein phosphatase 6 (Homo sapiens); experiment: Inhibition of Dusp6 basal phosphatase activity using 3-o-methylfluoro-rescein phosphate substrate
Summary of the method: as §2

[33] = target: T1, Dual specificity protein phosphatase 6 (Homo sapiens); experiment: Inhibition of Dusp6 in Tg(dusp:EGFP)pt6 zebrafish assessed as increase in FGF-signaling mediated d2EGFP fluorescence at 10 uM after 2 hrs
Summary of the method: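 Tg(dusp6:EGFP)pt6 embryos from natural crosses were raised at 28.5°C to 24 hpf, then placed five per well in E3. Compound was added at 10 μM in 0.5% DMSO, with 0.5% DMSO as vehicle control. d2EGFP intensity was scored visually against vehicle-treated embryos. Assays were run three times, and at least four of five embryos had to share the phenotype.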

[34] = target: T1, Dual specificity protein phosphatase 6 (Homo sapiens); experiment: Inhibition of Dusp6 in 1-somite stage Tg(dusp:EGFP)pt6 zebrafish assessed as increase in dusp6 FGF target gene expression in mid-hindbrain boundary at 10 uM by RT-PCR
[35] = target: T1, Dual specificity protein phosphatase 6 (Homo sapiens); experiment: Inhibition of Dusp6 in Tg(dusp:EGFP)pt6 zebrafish embryo assessed as reduction in etv2 gene expression
[36] = target: T1, Dual specificity protein phosphatase 6 (Homo sapiens); experiment: Inhibition of Dusp6 in 10-somite stage Tg(dusp:EGFP)pt6 zebrafish assessed as increase in dusp6 FGF target gene expression in tailbud at 10 uM by RT-PCR
[37] = target: T7, Dual specificity protein phosphatase 1 (Homo sapiens) (UniProt P28562); experiment: Inhibition of Myc-tagged human Dusp1 expressed in TPA-induced human HeLa cells assessed as decrease in dephosphorylation of pERK measured at 100 uM by immunostaining; assay type: cell-based
T7 sequence (whole entry): T4 sequence (P28562 whole entry)

## O=C1/C(=C/c2ccccc2)C(NC2CCCCC2)c2ccccc21 (stereo not drawn)
[1]
  Activity: 81%
[2]
  inhibition: Active
[3]
  inhibition: 30%
[4]
  inhibition: Active
[5]
  inhibition: Active
[6]
  inhibition: Active
[7]
  inhibition: Active
[8]
  IC50: Not Active
[9]
  inhibition: Active
[10]
  Activity: Active
[11]
  Activity: 32%
[12]
  inhibition: Active
[13]
  inhibition: Active
[14]
  inhibition: inactive
[15]
  inhibition: Active
[16]
  inhibition: 93%
[17]
  inhibition: Active
[18]
  inhibition: inactive
[19]
  inhibition: inactive
[20]
  Activity: 81%
[21]
  IC50: Not Active
[22]
  inhibition: 57%
[23]
  inhibition: Active
[24]
  inhibition: Active
[25]
  IC50: 11.5 µM
[26]
  Activity: 81%
[27]
  IC50: 12.3 µM
[28]
  Activity: 91%
[29]
  IC50: Not Active
[30]
  inhibition: inactive
[31]
  inhibition: Active
[32]
  inhibition: inactive
[33]
  inhibition: Dose-dependent effect
[34]
  inhibition: Active
[35]
  inhibition: Active
[36]
  inhibition: Active

## O=C1CC(NC2CCCCC2)c2ccccc21 (stereo not drawn)
[4]
  inhibition: inactive
[37]
  inhibition: inactive

Source: ChEMBL document CHEMBL1240345 (Nat Chem Biol, 2009)
